The test system of one data set is Clostridioides difficile. Nature of the data set: Antibacterial activity against Clostridium difficile 630 ATCC BAA-1382 by broth microdilution assay. The data set is classed as functional. The procedure, abridged:
(§1)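 Broth microdilution run essentially per an earlier report. MIC taken as the lowest concentration with no visible growth. Replicates typically agreed within one 2-fold dilution. The median MIC is reported, with a range where the median fell between two tested concentrations.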
On the technique in general: Dilution methods test growth across graded concentrations, often in twofold steps.

Data set [1] is described as follows: Metabolic stability in CD-1 mouse plasma assessed as parent compound remaining at 3 uM after 2 hrs by LC-MS/MS analysis.
The nature of data set [2]: Apparent permeability across apical to basolateral side in human Caco2 cells assessed as mean drug recovery at 2 uM after 2 hrs by lucifer yellow dye-based LC-MS/MS analysis. To be noted: caco-2, 2 h. For orientation: Passage across Caco-2 layers is used to estimate intestinal permeability.
Data set [3] in a line: Metabolic stability in CD-1 mouse liver microsomes assessed as parent compound remaining at 3 uM after 2 hrs by LC-MS/MS analysis.
Data set [4] in a line: Metabolic stability in human plasma assessed as parent compound remaining at 3 uM after 2 hrs by LC-MS/MS analysis.
The nature of data set [5]: Apparent permeability across basolateral to apical side in human Caco2 cells at 2 uM after 2 hrs by lucifer yellow dye-based LC-MS/MS analysis. To be noted: caco-2, 2 h.
Data set [6] is described as follows: Apparent permeability across apical to basolateral side in human Caco2 cells at 2 uM after 2 hrs by lucifer yellow dye-based LC-MS/MS analysis. Particulars: caco-2, 2 h.
Data set [7] is described as follows: Apparent permeability across basolateral to apical side in human Caco2 cells assessed as mean drug recovery at 2 uM after 2 hrs by lucifer yellow dye-based LC-MS/MS analysis. Particulars: Caco-2.
Data set [8] in a line: Metabolic stability in human liver microsomes assessed as parent compound remaining at 3 uM after 2 hrs by LC-MS/MS analysis. In general terms: Liver microsomes are a subcellular fraction often used to study metabolism.
Another data set deals with HepG2. Nature of the data set: Cytotoxicity against human HepG2 cells after 24 hrs by resazurin dye-based fluorescence assay. The data set is classed as cell-based. To be noted: hepg2, 24 h. In outline:
(§2)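 HEK293 (3000/well) and HepG2 (5000/well) were grown 24 h in DMEM with 10% FBS at 37 °C, 5% CO2. Cells were then exposed 24 h to a dilution series up to 100 µM (0.5% DMSO). 5 µM resazurin was added for 2 h, read at ex 560/em 590. 1% Triton X-100 served as lysis control. CC50 was derived from the curves.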

A further data set concerns Candida albicans. Kind of data set: Antifungal activity against Candida albicans ATCC 90028 by broth microdilution assay. The data set is classed as functional. In outline: as §1
Data set [9] concerns Trypanosoma brucei brucei. Nature of the data set: Antiparasitic activity against bloodstream form of Trypanosoma brucei brucei strain 427 after 48 hrs by resazurin dye-based assay. The data set is classed as functional, organism-based. To be noted: for pIC50 / IC50: strain 427, 48 h; for pIC50: read-out: IC50; for IC50: read-out: pIC50 (converted).
A further data set relates to Escherichia coli. Nature of the data set: Antibacterial activity against Escherichia coli ATCC 25922 by broth microdilution assay. The data set is classed as functional. In outline: as §1
Data set [10] has as its system Giardia intestinalis. Kind of data set: Antiparasitic activity against Giardia lamblia WB trophozoites after 24 to 48 hrs by CellTiter-Glo luminescent cell viability assay. To be noted: Giardia duodenalis; for IC50: read-out: pIC50 (converted).
Data set [11] deals with Mycobacterium tuberculosis. Kind of data set: Antibacterial activity against non-replicating Mycobacterium tuberculosis H37Rv assessed as inhibition of bacterial growth at 0.06 to 16 ug/ml after 5 days under hypoxic condition by resazurin dye-based fluorescence assay relative to control. The data set is classed as functional. To be noted: at 0.06 to 16 µg/mL.
The next data set deals with Cryptococcus neoformans. Nature of the data set: Antifungal activity against Cryptococcus neoformans H99 ATCC […] broth microdilution assay. To be noted: var. grubii H99 ATCC 208821. Type of data set: functional. In outline:
as §1

In a further data set the test system is HEK293. Nature of the data set: Cytotoxicity against HEK293 cells after 24 hrs by resazurin dye-based fluorescence assay. Type of data set: cell-based. Particulars: human, hek293, 24 h. The procedure, abridged:
as §2

A short description of data set [12]: physchem. To be noted: water.
Data set [13] can be described thus: physchem. Particulars: PBS, pH 7.4.
The next data set deals with Pseudomonas aeruginosa. Nature of the data set: Antibacterial activity against Pseudomonas aeruginosa ATCC 27853 by broth microdilution assay. Type of data set: functional. The procedure, abridged:
as §1

The test system of data set [14] is Mycobacterium tuberculosis. Kind of data set: Antibacterial activity against Mycobacterium tuberculosis H37Rv after 5 days under normoxic condition by resazurin dye-based fluorescence assay. The data set is classed as functional, organism-based. In outline:
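H37Rv grown in 7H9/ADC/glycerol/Tyloxapol to mid-exponential phase, diluted to OD600 0.001 (~2 x 10^4 CFU/mL) in 7H9S with serially diluted compound. Incubated 5 days at 37 °C, then resazurin and Tween-80 added. Fluorescence (ex 530/em 590 nm) read after 24 h, normalised to no-drug and no-bacteria wells.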

The test system of the next data set is Acinetobacter baumannii. Nature of the data set: Antibacterial activity against Acinetobacter baumannii ATCC 19606 by broth microdilution assay. To be noted: ATCC 19606 = CIP 70.34 = JCM 6841. The data set is classed as functional. The procedure, abridged:
as §1

The next data set concerns Klebsiella pneumoniae. Nature of the data set: Antibacterial activity against Klebsiella pneumoniae 700603 by broth microdilution assay. The data set is classed as functional. The procedure, abridged:
as §1

The next data set concerns Staphylococcus aureus. Nature of the data set: Antibacterial activity against methicillin-resistant Staphylococcus aureus ATCC […] by broth microdilution assay. Type of data set: functional.
Data set [15] relates to Giardia intestinalis. Kind of data set: Antiparasitic activity against Giardia lamblia WB trophozoites after 24 to 48 hrs by CellTiter-Glo luminescent cell viability assay. Particulars: Giardia duodenalis.
The test system of data set [16] is Entamoeba histolytica. Nature of the data set: Antiparasitic activity against Entamoeba histolytica HM-1:IMSS trophozoites after 24 to 48 hrs by CellTiter-Glo luminescent cell viability assay. Type of data set: functional, organism-based. The procedure, abridged:
(§3)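 Axenic trophozoites were kept in TYI-S-33 with penicillin (100 U/mL) and streptomycin (100 µg/mL) and harvested in log phase. 5000 parasites per well were exposed to a final 8-point two-fold series of 0.39–50 µM, from 10 mM DMSO stocks. Plates were incubated 24–48 h at 37 °C under anaerobic conditions. ATP luminescence viability was read in triplicate. Percent inhibition is given at the highest concentration tested.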

The conditions of data set [17]: buffer, 24 h, 200 µM.
For data set [18] the following is noted: buffer, pH 7.4, 24 h, 200 µM.
Data set [19] deals with Mycobacterium tuberculosis. Nature of the data set: Antibacterial activity against non-replicating Mycobacterium tuberculosis H37Rv after 5 days under hypoxic condition by resazurin dye-based fluorescence assay. The data set is classed as functional. To be noted: 120 h. The procedure, abridged: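 Same H37Rv inoculum (OD600 0.001, ~2 x 10^4 CFU/mL) in 7H9S with serially diluted compound. Plates held 5 days at 0.1% oxygen, then resazurin plus Tween-80 added.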

Data set [20] deals with Mycobacterium tuberculosis. Nature of the data set: Antibacterial activity against non-replicating Mycobacterium tuberculosis H37Rv assessed as inhibition of bacterial growth at 0.125 to 8 ug/ml after 5 days under hypoxic condition by resazurin dye-based fluorescence assay relative to control. The data set is classed as functional.
Data set [21] deals with Entamoeba histolytica. Nature of the data set: Antiparasitic activity against Entamoeba histolytica HM-1:IMSS trophozoites assessed as inhibition of parasitic growth at 50 uM after 24 to 48 hrs by CellTiter-Glo luminescent cell viability assay relative to control. The data set is classed as functional. To be noted: read-out: GI. In outline: as §3

Structures are written as SMILES. pIC50: −log10 of the molar value. Converted amounts (≈) assume the structure as drawn. The source made the active and inactive calls.

For `O=c1c2nc([N+](=O)[O-])cn2ccn1Cc1cccc(OC(F)(F)F)c1`, the MIC with Clostridioides difficile is more than 64 µg/mL. The Stability in data set [1] is 97%; in data set [3], more than 99%; in data set [4] it was more than 99%; in data set [8], more than 99%. In data set [2], the Drug recovery came to 88%. For the same molecule, the Papp in [5] and in data set [6] was 24 ×10⁻⁶ cm/s each time. The recovery at 2 h, 2 µM in data set [7] was 99%.
As to `O=c1c2nc([N+](=O)[O-])cn2ccn1Cc1cccc(C(F)(F)F)c1`, the CC50 in the data set with HepG2 and with HEK293 was more than 100 µM throughout. The MIC was more than 32 µg/mL against Candida albicans; more than 32 µg/mL against Escherichia coli; more than 32 µg/mL with Cryptococcus neoformans; more than 32 µg/mL in the data set with Pseudomonas aeruginosa; 0.06 µg/mL (≈ 0.177 µM) in [14]; more than 32 µg/mL in the data set on Acinetobacter baumannii. Moreover, the minimum inhibitory concentration (MIC) against Klebsiella pneumoniae and with Staphylococcus aureus was more than 32 µg/mL throughout. In addition, the negative-log IC50 (pIC50) was 5.28 in [9] and 5.15 in the data set with Giardia intestinalis [10]. Also, the IC50 was 5.01 µM in data set [9] and 7.94 µM with Giardia intestinalis [10]. The “growth inhibition (GI)” value in [11] is 70 - 90%. In addition, the solubility (kinetic) at 24 h, 200 µM in the data set “physchem [12]” and in “physchem [13]” was less than 5 µM each time.
For `O=c1c2nccn2ccn1Cc1ccc(F)cc1`, the result (in data set [9]; in the data set on Giardia intestinalis [15]; with Entamoeba histolytica [16]) was inactive.
As to `Cc1ccc(Cn2c(C)c(C)n3cc([N+](=O)[O-])nc3c2=O)cc1`, the “log(Kinetic_solubility)” value in data set [17] and in data set [18] was less than -5 throughout. Further, the negative logarithm of the IC50 (pIC50) in [9] is 6.60; in the data set with Giardia intestinalis [10], 5.28; in the data set with Entamoeba histolytica [16] (read-out: IC50), 4.48. The IC50 in data set [9] was 0.251 µM; with Giardia intestinalis [10], 5.01 µM; in the data set with Entamoeba histolytica [16] (read-out: pIC50 (converted)) it was 31.6 µM. Moreover, the solubility (kinetic) at 24 h, 200 µM in “physchem [13]” was less than 10 µM. The minimum inhibitory concentration (MIC) in data set [14] was 2 µg/mL (≈ 6.4 µM); in [19], 4 µg/mL (≈ 12.8 µM).
On to `Cc1cccc(Cn2ccn3cc([N+](=O)[O-])nc3c2=O)c1`, for which the half-maximal cytotoxic concentration (CC50) in the data set on HepG2 and in the data set on HEK293 was more than 100 µM each time. The minimum inhibitory concentration (MIC) in the data set with Candida albicans is more than 32 µg/mL; in the data set with Escherichia coli, more than 32 µg/mL; with Cryptococcus neoformans it was more than 32 µg/mL; in the data set on Pseudomonas aeruginosa, more than 32 µg/mL; in data set [14] it was 0.06 µg/mL (≈ 0.211 µM); against Acinetobacter baumannii, more than 32 µg/mL. In addition, the minimal inhibitory concentration (MIC) in the data set with Klebsiella pneumoniae and in the data set on Staphylococcus aureus was more than 32 µg/mL in each case. The pIC50 in [9] is 5.27; in the data set on Giardia intestinalis [10], 5.05. In addition, the IC50 in data set [9] is 5.01 µM; with Giardia intestinalis [10], 10 µM. Moreover, in data set [20], the “growth inhibition (GI)” value is listed as 70 - 90%.
Regarding `CC(=O)OCCn1c(C)cn2cc([N+](=O)[O-])nc2c1=O`, the “log(Kinetic_solubility)” value in data set [17] and in data set [18] was more than -4 throughout. For the same molecule, the negative logarithm of the IC50 (pIC50) in data set [9] was 6.19; with Giardia intestinalis [10], 4.30. Also, the IC50 was 0.631 µM in data set [9] and 50.1 µM in the data set on Giardia intestinalis [10]. Also, the solubility (kinetic) at 24 h, 200 µM in “physchem [12]” and in the data set “physchem [13]” was 100 to 200 µM (≈ 28 to 56 µg/mL) throughout. In addition, the MIC in [14] and in [19] was more than 32 µg/mL throughout. The inhibition of growth at 50 µM in the data set on Entamoeba histolytica [21] was found to be 41%.

In general, MIC refers to the smallest concentration in the dilution series that meets the test's criterion for growth inhibition. A low value points to a more susceptible organism. The Papp is a coefficient for how fast a substance crosses the barrier. Usually CC50 stands for the concentration at which the toxic effect on the cells reaches its halfway point. A high value points to lower toxicity to the cells. A word on the pIC50: it is −log10 of the IC50, conventionally taken in molar units. By solubility (kinetic) is commonly meant the concentration staying in solution when a stock, usually in DMSO, is diluted into the medium.

These data come from ChEMBL document CHEMBL4382237, “Design, Synthesis, and Biological Evaluation of 2-Nitroimidazopyrazin-one/-es with Antitubercular and Antiparasitic Activity” (J Med Chem, 2018).
